For orientation: IC50 means the midpoint of a concentration-inhibition curve. A higher IC50 goes with a need for much substance.

Experiment [1] deals with Rattus norvegicus. Briefly: Antiinflammatory activity against carrageenan-induced rat paw edema in orally dosed rat after 3 hrs. It counts as functional. Conditions: po, read-out: ID50 (the source's name). On the technique in general: In the carrageenan paw model, swelling and tenderness develop within hours.
The test system of experiment [2] is Rattus norvegicus. Kind of experiment: Gastric damage production in rat assessed as gastric ulcer index at 1.21 mmol/kg, po after 6 hrs. It counts as functional, Stomach. The method, boiled down:
(§1)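 Rats fasted 24 h (water allowed), given single oral dose suspended in 1.7 mL 1% methylcellulose; vehicle controls. Killed 6 h later by CO2; stomachs opened along greater curvature and ulcer lengths scored under magnifier. Ulcer index = total ulcer length (mm) summed over stomachs divided by animals (n = 4); mean ± SEM.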

Experiment [3] concerns Rattus norvegicus. Briefly: Gastric damage production in rat assessed as gastric ulcer index at 1.38 mmol/kg, po after 6 hrs. In kind it is functional, Stomach. The method, boiled down:
as §1

Experiment [4] addresses T1, Prostaglandin G/H synthase 1 (Ovis aries, UniProt P05979).
T1 sequence (P05979 whole entry): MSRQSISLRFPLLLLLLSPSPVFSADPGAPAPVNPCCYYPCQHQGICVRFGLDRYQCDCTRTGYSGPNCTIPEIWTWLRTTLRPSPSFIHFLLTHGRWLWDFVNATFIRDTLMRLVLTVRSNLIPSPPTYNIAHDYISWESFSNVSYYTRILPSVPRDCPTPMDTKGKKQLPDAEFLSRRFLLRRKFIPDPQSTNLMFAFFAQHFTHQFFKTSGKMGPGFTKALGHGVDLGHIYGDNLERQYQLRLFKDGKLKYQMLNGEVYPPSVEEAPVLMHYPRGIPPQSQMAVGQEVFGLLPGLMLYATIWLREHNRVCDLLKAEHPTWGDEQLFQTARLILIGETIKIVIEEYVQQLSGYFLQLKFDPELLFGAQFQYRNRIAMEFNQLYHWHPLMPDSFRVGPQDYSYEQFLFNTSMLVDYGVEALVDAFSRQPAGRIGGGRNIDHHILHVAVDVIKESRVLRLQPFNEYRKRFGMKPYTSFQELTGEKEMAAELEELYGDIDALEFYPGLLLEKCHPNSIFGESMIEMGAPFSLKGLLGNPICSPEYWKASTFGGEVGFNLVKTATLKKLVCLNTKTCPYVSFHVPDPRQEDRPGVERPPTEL
Kind of experiment: Inhibition of ovine COX1 by enzyme immuno assay.

Experiment [5] can be described thus: Effect on nitric oxide release in pH 7.4 PBS buffer using sievers […]. In kind it is functional. The method, boiled down: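 Prodrug in DMSO (46 or 77 mM stock), 10 μL injected into 3 mL deoxygenated phosphate buffer pH 7.4 at 37 °C in sealed cell; NO swept by nitrogen purge to chemiluminescence analyzer calibrated with NO/He standards; mol NO/mol compound from integrated peak area; time to ~50% of theoretical NO read graphically.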

Experiment [6] is described as follows: Effect on nitric oxide release in presence of porcine liver esterase per mole using sievers […]. In kind it is functional. An outline of the steps: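 Porcine liver esterase (10 μL of suspension in 3.2 M ammonium sulfate) in 3 mL phosphate buffer pH 8.0; 10 μL of 46 or 77 mM DMSO stock injected; NO carried by nitrogen purge to chemiluminescence analyzer, quantified against calibration curve; time to 100% theoretical NO read graphically.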

For experiment [7], the system named is Rattus norvegicus. Briefly: Gastric damage production in rat assessed as gastric ulcer index at 0.08 mmol/kg, po after 6 hrs. It counts as functional, Stomach. An outline of the steps:
as §1

Each structure is given as a SMILES string. A value given as a limit tells only on which side of the number the result lay.

`CC(C)Cc1ccc(C(C)C(=O)O)cc1` (configuration not stated) [IBUPROFEN]: the ED50 in the experiment with Rattus norvegicus [1] came to 327 µmol/kg. For the same compound, in the experiment on Rattus norvegicus [2], the Activity is 45.8.
Turning to `CC(=O)Oc1ccccc1C(=O)O` [ASPIRIN], the ED50 in the experiment on Rattus norvegicus [1] is 714 µmol/kg. Moreover, the Activity in the experiment on Rattus norvegicus [3] is 57.4.
Regarding `COc1ccc2c(c1)c(CC(=O)O)c(C)n2C(=O)c1ccc(Cl)cc1` [INDOMETHACIN], the ED50 in the experiment with Rattus norvegicus [1] is 11.7 µmol/kg.
On to `CC(=O)OCO/N=[N+](\[O-])N(C)CCOC(=O)c1ccccc1OC(C)=O`, for which the IC50 in experiment [4] was > 100 µM. Besides, the ED50 in the experiment with Rattus norvegicus [1] stood at 553 µmol/kg. Further, the Activity in experiment [5] turned out to be 1 mol/mol; in experiment [6], 2 mol/mol; in the experiment on Rattus norvegicus [3], 0.84.
For `CC(=O)OCO/N=[N+](\[O-])N(C)CCO`, the values for the Activity in experiment [5] and in experiment [6] were 1 mol/mol and 2 mol/mol, respectively.
As for `CC(=O)OCO/N=[N+](\[O-])N(C)CCOC(=O)C(C)c1ccc(CC(C)C)cc1` (configuration not stated), the concentration for half-maximal inhibition (IC50) in experiment [4] is > 100 µM. Besides, the ED50 in the experiment with Rattus norvegicus [1] came out at 175 µmol/kg. The Activity in experiment [5] turned out to be 1.1 mol/mol; in experiment [6], 2 mol/mol; in the experiment with Rattus norvegicus [2], 0.
`COc1ccc2c(c1)c(CC(=O)OCCN(C)/[N+]([O-])=N/OCOC(C)=O)c(C)n2C(=O)c1ccc(Cl)cc1`: the IC50 in experiment [4] was > 100 µM. Also, in the experiment on Rattus norvegicus [1], the ED50 worked out at 20.3 µmol/kg. The Activity worked out at 0.9 mol/mol in experiment [5], 2 mol/mol in experiment [6] and 1.3 in the experiment on Rattus norvegicus [7].

For the origin of these results see ChEMBL document CHEMBL1143701, “O2-acetoxymethyl-protected diazeniumdiolate-based NSAIDs (NONO-NSAIDs): synthesis, nitric oxide release, and biological evaluation studies” (Bioorg Med Chem, 2007).
